Experimental data reported in ChEMBL document CHEMBL1287666, “Synthesis and in vitro antifungal activities of new 3-substituted benzopyrone derivatives” (2010).
Converted amounts (≈) assume the structure as drawn.

Experiments:
Type in all cases: functional
Cryptococcus neoformans = assay: Antifungal activity against Cryptococcus neoformans by serial dilution method
How it was run: (§1)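 Broth serial dilution in 96-well microplates against a panel of five human pathogenic fungi. Activity is reported as the minimal inhibitory concentration (MIC), and fluconazole served as the positive control.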

Candida albicans = assay: Antifungal activity against Candida albicans by serial dilution method; how it was run: as §1
Nannizzia gypsea = assay: Antifungal activity against Microsporum gypseum clinical isolate by serial dilution method; how it was run: as §1
Candida parapsilosis = assay: Antifungal activity against Candida parapsilosis clinical isolate by serial dilution method; conditions: Lodderomyces parapsilosis; how it was run: as §1
Trichophyton rubrum [1] = assay: Antifungal activity against Trichophyton rubrum clinical isolate by serial dilution method; how it was run: as §1
Trichophyton rubrum [2] = assay: Antifungal activity against Trichophyton rubrum

## CCC(=O)OCC#Cc1coc2cc(OC)ccc2c1=O
Cryptococcus neoformans
  MIC: 25 µg/mL (≈ 87.3 µM)
Candida albicans
  MIC: 25 µg/mL (≈ 87.3 µM)
Nannizzia gypsea
  MIC: 12.5 µg/mL (≈ 43.7 µM)
Candida parapsilosis
  MIC: 25 µg/mL (≈ 87.3 µM)
Trichophyton rubrum [1]
  MIC: 6.25 µg/mL (≈ 21.8 µM)

## COc1ccc2c(=O)c(C#CCOC(C)=O)coc2c1
Cryptococcus neoformans
  MIC: > 100 µg/mL
Candida albicans
  MIC: > 100 µg/mL
Nannizzia gypsea
  MIC: 25 µg/mL (≈ 91.8 µM)
Candida parapsilosis
  MIC: > 100 µg/mL
Trichophyton rubrum [1]
  MIC: > 100 µg/mL

## CCCCCC(=O)OCC#Cc1coc2cc(OC)ccc2c1=O
Cryptococcus neoformans
  MIC: > 100 µg/mL
Candida albicans
  MIC: > 100 µg/mL
Nannizzia gypsea
  MIC: 12.5 µg/mL (≈ 38.1 µM)
Candida parapsilosis
  MIC: 50 µg/mL (≈ 152 µM)
Trichophyton rubrum [1]
  MIC: 25 µg/mL (≈ 76.1 µM)

## CCCC(=O)OCC#Cc1coc2cc(OC)ccc2c1=O
Cryptococcus neoformans
  MIC: 50 µg/mL (≈ 166 µM)
Candida albicans
  MIC: 12.5 µg/mL (≈ 41.6 µM)
Nannizzia gypsea
  MIC: 25 µg/mL (≈ 83.2 µM)
Candida parapsilosis
  MIC: 50 µg/mL (≈ 166 µM)
Trichophyton rubrum [1]
  MIC: 12.5 µg/mL (≈ 41.6 µM)

## OC(Cn1cncn1)(Cn1cncn1)c1ccc(F)cc1F [FLUCONAZOLE]
Cryptococcus neoformans
  MIC: 1 µg/mL (≈ 3.27 µM)
Candida albicans
  MIC: 0.25 µg/mL (≈ 0.816 µM)
Nannizzia gypsea
  MIC: 0.5 µg/mL (≈ 1.63 µM)
Candida parapsilosis
  MIC: 32 µg/mL (≈ 104 µM)
Trichophyton rubrum [1]
  MIC: 0.25 µg/mL (≈ 0.816 µM)

## COc1ccc2c(=O)c(C#CCOC(=O)Cc3ccccc3Cl)coc2c1
Cryptococcus neoformans
  MIC: > 100 µg/mL
Candida albicans
  MIC: > 100 µg/mL
Nannizzia gypsea
  MIC: 50 µg/mL (≈ 131 µM)
Candida parapsilosis
  MIC: > 100 µg/mL
Trichophyton rubrum [1]
  MIC: 50 µg/mL (≈ 131 µM)

## CCCCCCC(=O)OCC#Cc1coc2cc(OC)ccc2c1=O
Cryptococcus neoformans
  MIC: > 100 µg/mL
Candida albicans
  MIC: > 100 µg/mL
Nannizzia gypsea
  MIC: > 100 µg/mL
Candida parapsilosis
  MIC: > 100 µg/mL
Trichophyton rubrum [1]
  MIC: > 100 µg/mL

## COc1ccc2c(=O)c(C#CCOC(=O)C3CCCCC3)coc2c1
Cryptococcus neoformans
  MIC: > 100 µg/mL
Candida albicans
  MIC: > 100 µg/mL
Nannizzia gypsea
  MIC: > 100 µg/mL
Candida parapsilosis
  MIC: > 100 µg/mL
Trichophyton rubrum [1]
  MIC: > 100 µg/mL

## COc1ccc2c(=O)c(C#CCOC(=O)C(C)C)coc2c1
Cryptococcus neoformans
  MIC: 50 µg/mL (≈ 166 µM)
Candida albicans
  MIC: 50 µg/mL (≈ 166 µM)
Nannizzia gypsea
  MIC: 25 µg/mL (≈ 83.2 µM)
Candida parapsilosis
  MIC: 12.5 µg/mL (≈ 41.6 µM)
Trichophyton rubrum [1]
  MIC: 3.12 µg/mL (≈ 10.4 µM)

## COc1ccc2c(=O)c(C#CCOC(=O)c3ccc([N+](=O)[O-])cc3)coc2c1
Cryptococcus neoformans
  MIC: > 100 µg/mL
Candida albicans
  MIC: > 100 µg/mL
Nannizzia gypsea
  MIC: > 100 µg/mL
Candida parapsilosis
  MIC: > 100 µg/mL
Trichophyton rubrum [1]
  MIC: > 100 µg/mL

## COc1ccc2c(=O)c(C#CCOC(=O)Cc3ccc(Cl)cc3)coc2c1
Cryptococcus neoformans
  MIC: > 100 µg/mL
Candida albicans
  MIC: > 100 µg/mL
Nannizzia gypsea
  MIC: > 100 µg/mL
Candida parapsilosis
  MIC: > 100 µg/mL
Trichophyton rubrum [1]
  MIC: > 100 µg/mL

## COc1ccc2c(=O)c(C#CCOC(=O)c3cc([N+](=O)[O-])cc([N+](=O)[O-])c3)coc2c1
Cryptococcus neoformans
  MIC: > 100 µg/mL
Candida albicans
  MIC: > 100 µg/mL
Nannizzia gypsea
  MIC: 50 µg/mL (≈ 118 µM)
Candida parapsilosis
  MIC: > 100 µg/mL
Trichophyton rubrum [1]
  MIC: 50 µg/mL (≈ 118 µM)

## COc1ccc2c(=O)c(C#CCOC(=O)CC(C)C)coc2c1
Cryptococcus neoformans
  MIC: 50 µg/mL (≈ 159 µM)
Candida albicans
  MIC: > 100 µg/mL
Nannizzia gypsea
  MIC: 25 µg/mL (≈ 79.5 µM)
Candida parapsilosis
  MIC: 50 µg/mL (≈ 159 µM)
Trichophyton rubrum [1]
  MIC: 6.25 µg/mL (≈ 19.9 µM)

## COc1ccc2c(=O)c(C#CCO)coc2c1
Cryptococcus neoformans
  MIC: > 100 µg/mL
Candida albicans
  MIC: > 100 µg/mL
Nannizzia gypsea
  MIC: > 100 µg/mL
Candida parapsilosis
  MIC: > 100 µg/mL
Trichophyton rubrum [1]
  MIC: > 100 µg/mL

## CCCCCCCC(=O)OCC#Cc1coc2cc(OC)ccc2c1=O
Cryptococcus neoformans
  MIC: > 100 µg/mL
Candida albicans
  MIC: > 100 µg/mL
Nannizzia gypsea
  MIC: > 100 µg/mL
Candida parapsilosis
  MIC: > 100 µg/mL
Trichophyton rubrum [1]
  MIC: > 100 µg/mL

## COc1ccc2c(=O)c(C#CCOC(=O)C3C(C)(C)C3(C)C)coc2c1
Cryptococcus neoformans
  MIC: > 100 µg/mL
Candida albicans
  MIC: > 100 µg/mL
Nannizzia gypsea
  MIC: 12.5 µg/mL (≈ 35.3 µM)
Candida parapsilosis
  MIC: > 100 µg/mL
Trichophyton rubrum [1]
  MIC: > 100 µg/mL

## CCCCC(=O)OCC#Cc1coc2cc(OC)ccc2c1=O
Trichophyton rubrum [2]
  MIC80: 1.5 µg/mL (≈ 4.77 µM)
Cryptococcus neoformans
  MIC: 25 µg/mL (≈ 79.5 µM)
Candida albicans
  MIC: 25 µg/mL (≈ 79.5 µM)
Nannizzia gypsea
  MIC: 25 µg/mL (≈ 79.5 µM)
Candida parapsilosis
  MIC: 25 µg/mL (≈ 79.5 µM)
Trichophyton rubrum [1]
  MIC: 1.5 µg/mL (≈ 4.77 µM)

## COc1ccc2c(=O)c(C#CCOC(=O)CCCCC(C)C)coc2c1
Cryptococcus neoformans
  MIC: 50 µg/mL (≈ 140 µM)
Candida albicans
  MIC: > 100 µg/mL
Nannizzia gypsea
  MIC: 12.5 µg/mL (≈ 35.1 µM)
Candida parapsilosis
  MIC: 25 µg/mL (≈ 70.1 µM)
Trichophyton rubrum [1]
  MIC: 12.5 µg/mL (≈ 35.1 µM)

## COc1ccc2c(=O)c(C#CCOC(=O)c3ccccc3)coc2c1
Cryptococcus neoformans
  MIC: > 100 µg/mL
Candida albicans
  MIC: > 100 µg/mL
Nannizzia gypsea
  MIC: > 100 µg/mL
Candida parapsilosis
  MIC: > 100 µg/mL
Trichophyton rubrum [1]
  MIC: > 100 µg/mL

## COc1ccc2c(=O)c(C#CCOC(=O)Cc3ccccc3)coc2c1
Cryptococcus neoformans
  MIC: > 100 µg/mL
Candida albicans
  MIC: > 100 µg/mL
Nannizzia gypsea
  MIC: > 100 µg/mL
Candida parapsilosis
  MIC: > 100 µg/mL
Trichophyton rubrum [1]
  MIC: > 100 µg/mL
